The record followed here is ChEMBL document CHEMBL1122688, “Antimycotic azoles. 7. Synthesis and antifungal properties of a series of novel triazol-3-ones” (1984).

The test system of one assay is Phialophora verrucosa. Kind of assay: In vitro antifungal activity against Phialophora verrucosa. Type of assay: functional. In a few lines:
(§1)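 Fungal growth-inhibition screen (Godefroi method) against dermatophytes, yeasts, moulds and other fungi. The value is the lowest concentration (µg/mL) giving total inhibition of growth, tested up to 100 µg/mL.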

Assay [1] is described as follows: In vivo activity against vaginal candidoses in rats, measured as the ratio of animals cured/animals infected (C/I) at dose 2.5 mg/kg; C/I = 1/2. It counts as functional.
The subject of another assay is Saprolegnia. Kind of assay: In vitro antifungal activity against Saprolegnia sp. It counts as functional. In a few lines: as §1
The subject of a further assay is Microsporum canis. Kind of assay: In vitro antifungal activity against Microsporum canis. Type of assay: functional. In a few lines:
as §1

The next assay concerns Candida tropicalis. Kind of assay: In vitro antifungal activity against Candida tropicalis. It counts as functional. Put shortly: as §1
A further assay concerns Aspergillus fumigatus. Kind of assay: In vitro antifungal activity against Aspergillus fumigatus. It counts as functional. In a few lines:
as §1

Assay [2] can be described thus: In vitro antifungal activity against Mucor sp. Type of assay: functional. Put shortly:
as §1

In another assay the test system is Candida albicans. Kind of assay: In vitro antifungal activity against Candida albicans. Type of assay: functional. Put shortly: as §1
The next assay relates to Sporothrix schenckii. Kind of assay: In vitro antifungal activity against Sporothrix schenck ii. Type of assay: functional. In a few lines: as §1
Another assay deals with Trichophyton benhamiae. Kind of assay: In vitro antifungal activity against Trichophyton mentagrophytes. It counts as functional, Arthroderma benhamiae. Put shortly: as §1
Assay [3] can be described thus: In vivo activity against vaginal candidoses in rats, measured as the ratio of animals cured/animals infected (C/I) at dose 10 mg/kg; C/I = 1/2. It counts as functional.
A short description of assay [4]: In vivo activity against microsporosis guinea pig, measured as the ratio of animals cured/animals infected (C/I) at dose 20 mg/kg; C/I = 0/2. Type of assay: functional.
The test system of the next assay is Cryptococcus neoformans. Kind of assay: In vitro antifungal activity against Cryptococcus neoformans. Type of assay: functional. In a few lines: as §1
The test system of the next assay is Trichophyton rubrum. Kind of assay: In vitro antifungal activity against Trichophyton rubrum. Type of assay: functional. In a few lines: as §1
Assay [5] in a line: In vivo activity against microsporosis guinea pig, measured as the ratio of animals cured/animals infected (C/I) at dose 10 mg/kg; 1/2. Type of assay: functional.
A short description of assay [6]: In vivo activity against vaginal candidoses in rats, measured as the ratio of animals cured/animals infected (C/I) at dose 2.5 mg/kg; 0/2. Type of assay: functional.
A short description of assay [7]: In vivo activity against microsporosis guinea pig, measured as the ratio of animals cured/animals infected (C/I) at dose 2.5 mg/kg; 0/2. Type of assay: functional.
Assay [8] can be described thus: In vivo activity against microsporosis guinea pig, measured as the ratio of animals cured/animals infected (C/I) at dose 2.5 mg/kg; C/I = 2/6. Type of assay: functional.
The nature of assay [9]: In vivo activity against vaginal candidoses in rats, measured as the ratio of animals cured/animals infected (C/I) at dose 2.5 mg/kg; C/I = 4/11. It counts as functional.
A short description of assay [10]: In vivo activity against vaginal candidoses in rats, measured as the ratio of animals cured/animals infected (C/I) at dose 0.63 mg/kg; C/I = 0/4. It counts as functional.
Assay [11] is described as follows: In vivo activity against microsporosis guinea pig, measured as the ratio of animals cured/animals infected (C/I) at dose 1.25 mg/kg; C/I = 0/6. It counts as functional.
Assay [12] in a line: In vivo activity against microsporosis guinea pig, measured as the ratio of animals cured/animals infected (C/I) at dose 10 mg/kg; C/I = 4/4. It counts as functional.
Assay [13] concerns Rattus norvegicus. Kind of assay: In vivo activity against vaginal candidoses in rats, measured as the ratio of animals cured/animals infected (C/I) at dose 1.25 mg/kg; C/I = 3/12. It counts as functional.
A short description of assay [14]: In vivo activity against vaginal candidoses in rats, measured as the ratio of animals cured/animals infected (C/I) at dose 10 mg/kg; C/I = 5/6. It counts as functional.
Assay [15] can be described thus: In vivo activity against vaginal candidoses in rats, measured as the ratio of animals cured/animals infected (C/I) at dose 10 mg/kg; C/I = 12/12. Type of assay: functional.
In assay [16] the test system is Rattus norvegicus. Kind of assay: In vivo activity against vaginal candidoses in rats, measured as the ratio of animals cured/animals infected (C/I) at dose 1.25 mg/kg; C/I = 13/33. It counts as functional.
A short description of assay [17]: In vivo activity against microsporosis guinea pig, measured as the ratio of animals cured/animals infected (C/I) at dose 2.5 mg/kg; C/I = 11/12. It counts as functional.
Assay [18] can be described thus: In vivo activity against vaginal candidoses in rats, measured as the ratio of animals cured/animals infected (C/I) at dose 2.5 mg/kg; C/I = 29/34. Type of assay: functional.
Assay [19] in a line: In vivo activity against microsporosis guinea pig, measured as the ratio of animals cured/animals infected (C/I) at dose 1.25 mg/kg; C/I = 12/15. It counts as functional.
A short description of assay [20]: In vivo activity against vaginal candidoses in rats, measured as the ratio of animals cured/animals infected (C/I) at dose 0.63 mg/kg; C/I = 7/40. Type of assay: functional.
Assay [21] is described as follows: In vivo activity against microsporosis guinea pig, measured as the ratio of animals cured/animals infected (C/I) at dose 10 mg/kg; C/I = 6/6. Type of assay: functional.
Assay [22] in a line: In vivo activity against microsporosis guinea pig, measured as the ratio of animals cured/animals infected (C/I) at dose 1.25 mg/kg; C/I = 2/6. Type of assay: functional.
Assay [23] can be described thus: In vivo activity against vaginal candidoses in rats, measured as the ratio of animals cured/animals infected (C/I) at dose 2.5 mg/kg; C/I = 20/24. Type of assay: functional.
Assay [24] in a line: In vivo activity against microsporosis guinea pig, measured as the ratio of animals cured/animals infected (C/I) at dose 2.5 mg/kg; C/I = 7/12. Type of assay: functional.
The nature of assay [25]: In vivo activity against vaginal candidoses in rats, measured as the ratio of animals cured/animals infected (C/I) at dose 0.63 mg/kg; C/I = 2/12. Type of assay: functional.
The test system of assay [26] is Rattus norvegicus. Kind of assay: In vivo activity against vaginal candidoses in rats, measured as the ratio of animals cured/animals infected (C/I) at dose 1.25 mg/kg; C/I = 12/22. It counts as functional.
The nature of assay [27]: In vivo activity against vaginal candidoses in rats, measured as the ratio of animals cured/animals infected (C/I) at dose 2.5 mg/kg; C/I = 7/10. It counts as functional.
Assay [28] is described as follows: In vivo activity against microsporosis guinea pig, measured as the ratio of animals cured/animals infected (C/I) at dose 1.25 mg/kg; C/I = 3/6. It counts as functional.
Assay [29] can be described thus: In vivo activity against vaginal candidoses in rats, measured as the ratio of animals cured/animals infected (C/I) at dose 1.25 mg/kg; C/I = 7/10. It counts as functional.
A short description of assay [30]: In vivo activity against vaginal candidoses in rats, measured as the ratio of animals cured/animals infected (C/I) at dose 0.63 mg/kg; C/I = 4/10. Type of assay: functional.
Assay [31] is described as follows: In vivo activity against microsporosis guinea pig, measured as the ratio of animals cured/animals infected (C/I) at dose 2.5 mg/kg; C/I = 5/8. It counts as functional.
A short description of assay [32]: In vivo activity against microsporosis guinea pig, measured as the ratio of animals cured/animals infected (C/I) at dose 10 mg/kg; C/I = 2/2. Type of assay: functional.
Assay [33] can be described thus: In vivo activity against vaginal candidoses in rats, measured as the ratio of animals cured/animals infected (C/I) at dose 1.25 mg/kg; 0/12. Type of assay: functional.
Assay [34] can be described thus: In vivo activity against vaginal candidoses in rats, measured as the ratio of animals cured/animals infected (C/I) at dose 10 mg/kg; 173/181. It counts as functional.
A short description of assay [35]: In vivo activity against vaginal candidoses in rats, measured as the ratio of animals cured/animals infected (C/I) at dose 2.5 mg/kg; 2/8. Type of assay: functional.
A short description of assay [36]: In vivo activity against microsporosis guinea pig, measured as the ratio of animals cured/animals infected (C/I) at dose 20 mg/kg; 30/30. Type of assay: functional.
The nature of assay [37]: In vivo activity against microsporosis guinea pig, measured as the ratio of animals cured/animals infected (C/I) at dose 2.5 mg/kg;0/14. It counts as functional.
A short description of assay [38]: In vivo activity against microsporosis guinea pig, measured as the ratio of animals cured/animals infected (C/I) at dose 10 mg/kg; 4/34. Type of assay: functional.

As for `Cc1nn(C)c(=O)n1-c1ccc(N2CCN(c3ccc(OC[C@@H]4COC(Cn5cncn5)(c5ccc(Cl)cc5Cl)O4)cc3)CC2)cc1` (stereo not given in full), the Inhibition (with Phialophora verrucosa; in the assay with Saprolegnia; in the assay with Microsporum canis; in the assay on Candida tropicalis; in the assay on Aspergillus fumigatus; in assay [2]) was above 100 µg/mL each time. Also, the Inhibition with Candida albicans, in the assay on Sporothrix schenckii, with Trichophyton benhamiae, with Cryptococcus neoformans and in the assay on Trichophyton rubrum was above 100 µg/mL throughout. In addition, the C/I ratio in [1] was determined as 1; in assay [3], 1; in assay [4], 0.
Compound `C=CCn1ncn(-c2ccc(N3CCN(c4ccc(OC[C@@H]5COC(Cn6ccnc6)(c6ccc(Cl)cc6Cl)O5)cc4)CC3)cc2)c1=O` (stereo not given in full) came in with a Lowest level of total inhibition in the assay with Microsporum canis above 100 µg/mL. The C/I ratio worked out at 1 in [5], 0 in [6] and 0 in assay [7].
In the case of `Cn1ncn(-c2ccc(N3CCN(c4ccc(OC[C@@H]5COC(Cn6ccnc6)(c6ccc(Cl)cc6Cl)O5)cc4)CC3)cc2)c1=O` (stereo not given in full), the Inhibition with Phialophora verrucosa was above 100 µg/mL; with Saprolegnia it was 100 µg/mL; with Microsporum canis, above 100 µg/mL; in the assay on Candida tropicalis it was 1 µg/mL; in the assay with Aspergillus fumigatus, 100 µg/mL; in assay [2], above 100 µg/mL. Further, the Inhibition in the assay with Candida albicans was above 100 µg/mL; with Sporothrix schenckii it was above 100 µg/mL; with Trichophyton benhamiae, 1 µg/mL; in the assay with Cryptococcus neoformans, 1 µg/mL; in the assay with Trichophyton rubrum, 1 µg/mL. Also, the C/I ratio in assay [8] amounted to 0.333; in [9], 0.364; in assay [10], 0; in [11], 0; in assay [12], 1; in the assay with Rattus norvegicus [13], 0.25. Further, the C/I ratio in assay [14] is 0.833.
Regarding `CCC(C)n1ncn(-c2ccc(N3CCN(c4ccc(OC[C@@H]5COC(Cn6cncn6)(c6ccc(Cl)cc6Cl)O5)cc4)CC3)cc2)c1=O` (stereo not given in full), the C/I ratio stood at 1 in [15]; 0.394 with Rattus norvegicus [16]; 11 in assay [17]; 0.853 in [18]; 0.8 in assay [19]; 0.175 in assay [20]. Also, in [21], the C/I ratio was 1. The Inhibition with Phialophora verrucosa was above 100 µg/mL; with Saprolegnia, above 100 µg/mL; with Microsporum canis, above 100 µg/mL; in the assay on Candida tropicalis, 100 µg/mL; in the assay on Aspergillus fumigatus, above 100 µg/mL; in assay [2] it was above 100 µg/mL. In addition, the Inhibition in the assay on Candida albicans was above 100 µg/mL; with Sporothrix schenckii, above 100 µg/mL; in the assay on Trichophyton benhamiae, 10 µg/mL; in the assay with Cryptococcus neoformans, 100 µg/mL; in the assay with Trichophyton rubrum it was 10 µg/mL.
On to `CC(C)n1ncn(-c2ccc(N3CCN(c4ccc(OC[C@@H]5COC(Cn6cncn6)(c6ccc(Cl)cc6Cl)O5)cc4)CC3)cc2)c1=O` (stereo not given in full), for which the Inhibition (in the assay on Phialophora verrucosa; in the assay on Saprolegnia; in the assay with Microsporum canis; with Candida tropicalis; in the assay with Aspergillus fumigatus; in assay [2]) was above 100 µg/mL in each case. The Inhibition with Candida albicans is above 100 µg/mL; in the assay with Sporothrix schenckii, above 100 µg/mL; with Trichophyton benhamiae, 100 µg/mL; in the assay on Cryptococcus neoformans it was above 100 µg/mL; with Trichophyton rubrum, above 100 µg/mL. Also, the C/I ratio in [22] was 2; in assay [23], 0.833; in [21], 1; in assay [24] it was 0.583 (not active); in assay [25] it was 0.167; with Rattus norvegicus [26], 0.545. In addition, the C/I ratio in assay [14] stood at 0.833.
On to `CC(C)Cn1ncn(-c2ccc(N3CCN(c4ccc(OC[C@@H]5COC(Cn6cncn6)(c6ccc(Cl)cc6Cl)O5)cc4)CC3)cc2)c1=O` (stereo not given in full), for which the Inhibition in the assay with Phialophora verrucosa is above 100 µg/mL; in the assay with Saprolegnia it was above 100 µg/mL; with Microsporum canis it was above 100 µg/mL; in the assay with Candida tropicalis, 10 µg/mL; in the assay with Aspergillus fumigatus, above 100 µg/mL; in [2] it was above 100 µg/mL. Further, the Inhibition in the assay with Candida albicans was 100 µg/mL; with Sporothrix schenckii it was above 100 µg/mL; with Trichophyton benhamiae it was 10 µg/mL; in the assay with Cryptococcus neoformans it was 100 µg/mL; in the assay on Trichophyton rubrum it was 10 µg/mL. In addition, the C/I ratio in assay [27] is 0.7; in [28], 0.5; in [29], 0.7; in assay [30], 0.4; in assay [31], 0.625; in [32], 2.
Regarding `CC(=O)N1CCN(c2ccc(OCC3COC(Cn4ccnc4)(c4ccc(Cl)cc4Cl)O3)cc2)CC1` (stereo not given) [KETOCONAZOLE], the C/I ratio in [33] turned out to be 0; in assay [34], 0.956; in assay [35] it was 0.25; in [36] it was 1; in assay [37], 0; in assay [38], 0.118.
